Assay results taken from ChEMBL document CHEMBL1155241, “Investigation of N-aryl-3-alkylidenepyrrolinones as potential Niemann-Pick type C disease therapeutics” (2009).
Calls of active or inactive are those of the source. No cut-off for these calls is given here.

Key:
[1] = Inhibition of LDL endocytosis in wild type chinese hamster 25RA cells assessed as ratio of DiI-labeled LDL level in treated to untreated control at 10 uM after 35 mins by fluorimetry; assay type: functional, Cricetulus griseus
Outline: (§1)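 CT60 or 25RA cells incubated with compound together with DiI-labeled LDL, either 35 min (short) or 18 h (long). Uptake quantified as DiI fluorescence intensity per cell area and normalized to the mean of solvent (DMSO)-treated samples.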

[2] = Inhibition of LDL endocytosis in NPC1 deficient chinese hamster CT60 cells assessed as ratio of DiI-labeled LDL level in treated to untreated control at 10 uM after 18 hrs by fluorimetry; assay type: functional, Cricetulus griseus; outline: as §1
[3] = molecular target: T1, Sterol O-acyltransferase 1 (Cricetulus griseus) (UniProt Q60457); experiment: Increase in ACAT-induced cholesterol esterification in NPC1 deficient chinese hamster CT60 cells assessed as ratio of [14C]oleic acid incorporation in treated to untreated control at 10 uM; assay type: cell-based
T1 sequence (whole entry): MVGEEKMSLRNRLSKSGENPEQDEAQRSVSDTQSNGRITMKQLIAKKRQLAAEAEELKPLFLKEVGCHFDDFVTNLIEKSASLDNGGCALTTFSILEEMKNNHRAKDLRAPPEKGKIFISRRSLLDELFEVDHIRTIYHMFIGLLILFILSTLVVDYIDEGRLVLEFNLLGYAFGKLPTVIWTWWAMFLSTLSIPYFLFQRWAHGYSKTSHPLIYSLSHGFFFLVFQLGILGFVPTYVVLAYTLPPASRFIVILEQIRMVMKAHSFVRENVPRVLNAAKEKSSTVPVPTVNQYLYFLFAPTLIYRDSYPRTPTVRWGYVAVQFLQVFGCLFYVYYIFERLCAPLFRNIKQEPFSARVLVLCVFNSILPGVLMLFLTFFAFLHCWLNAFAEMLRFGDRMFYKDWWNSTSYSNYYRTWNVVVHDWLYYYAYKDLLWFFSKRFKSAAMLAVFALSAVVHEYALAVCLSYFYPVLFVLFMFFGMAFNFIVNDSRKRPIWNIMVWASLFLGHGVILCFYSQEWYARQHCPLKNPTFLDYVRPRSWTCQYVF
Outline: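 CT60 cells treated 18 h at 10 µM. ACAT esterification measured as incorporation of [14C]-oleic acid into cholesteryl-[14C]-oleate, normalized to cellular protein. Expressed relative to solvent-treated controls.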

[4] = Effect on cholesterol esters content in NPC1 deficient chinese hamster CT60 cells assessed as ratio of cholesteryl esters level in treated to untreated control at 10 uM by gas chromatography; assay type: functional, Cricetulus griseus
Outline: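 CT60 cells exposed to 10 µM for 18 h alongside solvent (DMSO) controls. Total cellular cholesteryl ester measured by GC and expressed per µg cell protein. Reported relative to solvent-treated cells.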

CT60 = experiment: Increase in cholesterol efflux in NPC1 deficient chinese hamster CT60 cells at 10 uM after 18 hrs by [3H]cholesterol incorporation assay; assay type: functional, cell-based; conditions: Cricetulus griseus
Outline: (§2)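 Cells labeled 24 h with 1 µCi/ml [3H]-cholesterol, then incubated 18 h with 10 µM compound. Efflux went to serum acceptors. Efflux is supernatant radioactivity divided by supernatant plus cell-monolayer radioactivity, compared with solvent-treated control cells.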

Cricetulus griseus [5] = organism: Cricetulus griseus; experiment: Increase in cholesterol efflux in wild type chinese hamster 25RA cells with SCAP gene gain of function mutation at 10 uM after 18 hrs by [3H]cholesterol incorporation assay; assay type: functional; outline: as §2
Cricetulus griseus [6] = organism: Cricetulus griseus; experiment: Increase in cholesterol efflux in chinese hamster TRVb1 cells expressing human transferrin receptor at 10 uM after 18 hrs by [3H]cholesterol incorporation assay; assay type: functional; outline: as §2
[7] = Reduction in cholesterol level in lysosomal storage organelles of NPC1 deficient chinese hamster CT43 cells at 10 uM by LSO compartment ratio assay; assay type: functional, Cricetulus griseus; set-up: scale not given: the % may be the effect or the level left
[8] = Reduction in cholesterol level in lysosomal storage organelles of NPC1 deficient chinese hamster CT60 cells at 10 uM by LSO compartment ratio assay; assay type: functional, Cricetulus griseus; set-up: scale not given: the % may be the effect or the level left
[9] = Inhibition of LDL endocytosis in NPC1 deficient chinese hamster CT60 cells assessed as ratio of DiI-labeled LDL level in treated to untreated control at 10 uM after 35 mins by fluorimetry; assay type: functional, Cricetulus griseus; outline: as §1
[10] = Inhibition of LDL endocytosis in NPC1 deficient chinese hamster cells assessed as ratio of DiI-labeled LDL level in treated to untreated control at 10 uM after 18 hrs by fluorimetry

Ratio [3]: 1.49
Compound: O=C(O)c1ccc(N2C(=O)/C(=C\c3ccc(-c4ccc(Br)cc4)o3)C=C2c2ccccc2)cc1
Ratio [1]: 1.16
Ratio [2]: 0.59
Ratio [4]: 1.05
Activity (CT60): Active
Activity (Cricetulus griseus [5]): Active
Activity (Cricetulus griseus [6]): Active
Activity [7]: 80%
Activity [8]: 30%
Ratio [9]: 0.93
Ratio [10]: 0.67
